Source: ChEMBL document CHEMBL5053483, “Structure-Activity Relationship Study of Dexrazoxane Analogues Reveals ICRF-193 as the Most Potent Bisdioxopiperazine against Anthracycline Toxicity to Cardiomyocytes Due to Its Strong Topoisomerase IIβ Interactions” (J Med Chem, 2021)
One block for each molecule: values may come before it. Active and inactive are the calls of the source. The rule behind the calls is not given here.

Experiments:
[1] = test system: Neonatal ventricular cardiomyocytes; assay: (§1) Cardioprotective activity against DAU-induced cardiotoxicity in Wistar rat neonatal ventricular cardiomyocytes preincubated for 3 hrs followed by DAU addition for 3 hrs and further incubated for 48 hrs in drug free medium by LDH assay; format: functional, tissue-based; conditions: time 6.0 hrs
Procedure, shortened: (§2)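 Neonatal rat ventricular cardiomyocytes from collagenase II digests, preplated 2 h, 400 000 cells/well. Kept in serum- and pyruvate-free DMEM/F12. Cells pretreated 3 h with compound (10–100 μM), then co-incubated 3 h with 1.2 μM daunorubicin or without it. After 48 h in drug-free medium, LDH released to the medium was measured at 340 nm as percent of total LDH; four experiments.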

HL-60 [2] = assay: Antiproliferative activity against human HL-60 cells at 100 uM after 72 hrs by XTT assay; format: functional, cell-based
Procedure, shortened: (§3)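 HL-60 (ATCC) grown in RPMI-1640 with 10% FBS and antibiotics at 37 °C, 5% CO2. Seeded at 10 000 cells/well, exposed to compound for 72 h. XTT/PMS (1 mg/mL XTT, 50 μM PMS in PBS) added, absorbance read at 450 nm after 4 h. Results as percent of DMSO control; four independent experiments.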

HL-60 [3] = assay: Antiproliferative activity against human HL-60 cells assessed as increase in daunorubicin activity at 100 uM after 72 hrs in presence of 15 nM of daunorubicin by XTT assay
[4] = Cytotoxicity against Wistar rat neonatal ventricular cardiomyocytes at 1.2 uM by LDH assay; format: tissue-based; procedure, shortened: as §2
HL-60 [5] = assay: Antiproliferative activity against human HL-60 cells after 72 hrs by XTT assay; format: functional, cell-based; conditions: HL-60, 72 h; procedure, shortened: as §3
[6] = as §1; format: functional, tissue-based; procedure, shortened: as §2
[7] = Metal chelating activity assessed as displacement of Fe3+ from DAU-Fe3+ complex measured for 10 mins by spectrophotometric method
Procedure, shortened: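 DAU–Fe3+ complex (3:1) placed in 50 mM Tris/150 mM KCl, pH 7.4, room temperature, at 45 μM DAU and 15 μM Fe3+ final. After 3 min of equilibration, compound (100 μM) was added, with EDTA or SIH as reference chelators. Absorbance at 600 nm followed for 10 min, and the endpoint absorbance was compared.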

[8] = biological target: DNA topoisomerase 2-alpha (Homo sapiens, UniProt P11388); assay: Inhibition of human TOP2A assessed as reduction in […] using kDNA as substrate incubated for 30 min
Chain of DNA topoisomerase 2-alpha (P11388 whole entry): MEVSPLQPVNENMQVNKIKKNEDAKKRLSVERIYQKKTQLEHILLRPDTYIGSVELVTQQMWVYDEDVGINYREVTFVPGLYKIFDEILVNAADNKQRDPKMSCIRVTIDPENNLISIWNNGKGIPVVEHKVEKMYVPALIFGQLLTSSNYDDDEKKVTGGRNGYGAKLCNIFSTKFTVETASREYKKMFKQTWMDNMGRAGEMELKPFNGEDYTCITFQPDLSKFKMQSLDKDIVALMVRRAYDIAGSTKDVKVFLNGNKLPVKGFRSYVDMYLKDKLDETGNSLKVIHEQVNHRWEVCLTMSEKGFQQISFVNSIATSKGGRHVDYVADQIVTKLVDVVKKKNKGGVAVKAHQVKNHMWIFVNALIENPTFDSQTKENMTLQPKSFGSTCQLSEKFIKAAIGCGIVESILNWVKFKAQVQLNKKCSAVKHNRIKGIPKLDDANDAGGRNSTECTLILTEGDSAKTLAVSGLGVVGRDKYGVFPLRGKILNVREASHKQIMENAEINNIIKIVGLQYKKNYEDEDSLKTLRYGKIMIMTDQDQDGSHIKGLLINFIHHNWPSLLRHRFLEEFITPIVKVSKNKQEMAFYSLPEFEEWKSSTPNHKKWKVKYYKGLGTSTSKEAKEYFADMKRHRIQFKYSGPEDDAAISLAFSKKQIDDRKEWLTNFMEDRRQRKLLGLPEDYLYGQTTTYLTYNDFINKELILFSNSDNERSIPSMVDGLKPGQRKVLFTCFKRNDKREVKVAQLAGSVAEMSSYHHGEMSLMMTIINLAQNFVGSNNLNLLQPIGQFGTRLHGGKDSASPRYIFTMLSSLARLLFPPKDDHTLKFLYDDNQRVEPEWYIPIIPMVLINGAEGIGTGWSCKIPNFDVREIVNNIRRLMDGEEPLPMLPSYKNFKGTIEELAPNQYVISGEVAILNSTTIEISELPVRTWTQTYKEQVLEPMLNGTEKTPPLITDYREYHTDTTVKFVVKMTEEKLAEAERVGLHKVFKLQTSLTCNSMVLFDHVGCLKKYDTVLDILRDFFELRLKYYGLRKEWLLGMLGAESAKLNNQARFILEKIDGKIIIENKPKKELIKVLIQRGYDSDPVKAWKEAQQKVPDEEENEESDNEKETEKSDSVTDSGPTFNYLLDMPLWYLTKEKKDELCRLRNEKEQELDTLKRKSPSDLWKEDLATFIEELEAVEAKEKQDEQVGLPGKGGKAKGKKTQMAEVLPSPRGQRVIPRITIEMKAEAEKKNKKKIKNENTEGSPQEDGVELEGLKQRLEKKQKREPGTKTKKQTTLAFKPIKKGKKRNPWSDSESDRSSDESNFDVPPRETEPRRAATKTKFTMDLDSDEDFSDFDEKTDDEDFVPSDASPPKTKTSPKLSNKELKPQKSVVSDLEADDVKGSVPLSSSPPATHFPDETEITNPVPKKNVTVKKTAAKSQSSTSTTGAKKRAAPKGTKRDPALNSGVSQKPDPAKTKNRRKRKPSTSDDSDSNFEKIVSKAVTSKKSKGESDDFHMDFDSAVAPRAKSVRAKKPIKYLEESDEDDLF
Procedure, shortened: (§4)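 Recombinant human TOP2A or TOP2B incubated with kDNA for 30 min at 37 °C. Buffer: 55 mM Tris-HCl pH 7.5, 135 mM NaCl, 10 mM MgCl2, 5 mM DTT, 0.1 mM EDTA, 3 mM ATP, 100 μg/mL BSA, 1% final DMSO. Compounds tested at 1–1000 μM. Products resolved on 1% agarose, SYBR Safe stained. Signal normalized to the untreated control on the same gel; three measurements.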

DNA topoisomerase 2-beta = DNA topoisomerase 2-beta (Homo sapiens, UniProt Q02880); assay: Inhibition of human TOP2B assessed as reduction in […] using kDNA as substrate incubated for 30 min; procedure, shortened: as §4
Chain of DNA topoisomerase 2-beta (Q02880 whole entry): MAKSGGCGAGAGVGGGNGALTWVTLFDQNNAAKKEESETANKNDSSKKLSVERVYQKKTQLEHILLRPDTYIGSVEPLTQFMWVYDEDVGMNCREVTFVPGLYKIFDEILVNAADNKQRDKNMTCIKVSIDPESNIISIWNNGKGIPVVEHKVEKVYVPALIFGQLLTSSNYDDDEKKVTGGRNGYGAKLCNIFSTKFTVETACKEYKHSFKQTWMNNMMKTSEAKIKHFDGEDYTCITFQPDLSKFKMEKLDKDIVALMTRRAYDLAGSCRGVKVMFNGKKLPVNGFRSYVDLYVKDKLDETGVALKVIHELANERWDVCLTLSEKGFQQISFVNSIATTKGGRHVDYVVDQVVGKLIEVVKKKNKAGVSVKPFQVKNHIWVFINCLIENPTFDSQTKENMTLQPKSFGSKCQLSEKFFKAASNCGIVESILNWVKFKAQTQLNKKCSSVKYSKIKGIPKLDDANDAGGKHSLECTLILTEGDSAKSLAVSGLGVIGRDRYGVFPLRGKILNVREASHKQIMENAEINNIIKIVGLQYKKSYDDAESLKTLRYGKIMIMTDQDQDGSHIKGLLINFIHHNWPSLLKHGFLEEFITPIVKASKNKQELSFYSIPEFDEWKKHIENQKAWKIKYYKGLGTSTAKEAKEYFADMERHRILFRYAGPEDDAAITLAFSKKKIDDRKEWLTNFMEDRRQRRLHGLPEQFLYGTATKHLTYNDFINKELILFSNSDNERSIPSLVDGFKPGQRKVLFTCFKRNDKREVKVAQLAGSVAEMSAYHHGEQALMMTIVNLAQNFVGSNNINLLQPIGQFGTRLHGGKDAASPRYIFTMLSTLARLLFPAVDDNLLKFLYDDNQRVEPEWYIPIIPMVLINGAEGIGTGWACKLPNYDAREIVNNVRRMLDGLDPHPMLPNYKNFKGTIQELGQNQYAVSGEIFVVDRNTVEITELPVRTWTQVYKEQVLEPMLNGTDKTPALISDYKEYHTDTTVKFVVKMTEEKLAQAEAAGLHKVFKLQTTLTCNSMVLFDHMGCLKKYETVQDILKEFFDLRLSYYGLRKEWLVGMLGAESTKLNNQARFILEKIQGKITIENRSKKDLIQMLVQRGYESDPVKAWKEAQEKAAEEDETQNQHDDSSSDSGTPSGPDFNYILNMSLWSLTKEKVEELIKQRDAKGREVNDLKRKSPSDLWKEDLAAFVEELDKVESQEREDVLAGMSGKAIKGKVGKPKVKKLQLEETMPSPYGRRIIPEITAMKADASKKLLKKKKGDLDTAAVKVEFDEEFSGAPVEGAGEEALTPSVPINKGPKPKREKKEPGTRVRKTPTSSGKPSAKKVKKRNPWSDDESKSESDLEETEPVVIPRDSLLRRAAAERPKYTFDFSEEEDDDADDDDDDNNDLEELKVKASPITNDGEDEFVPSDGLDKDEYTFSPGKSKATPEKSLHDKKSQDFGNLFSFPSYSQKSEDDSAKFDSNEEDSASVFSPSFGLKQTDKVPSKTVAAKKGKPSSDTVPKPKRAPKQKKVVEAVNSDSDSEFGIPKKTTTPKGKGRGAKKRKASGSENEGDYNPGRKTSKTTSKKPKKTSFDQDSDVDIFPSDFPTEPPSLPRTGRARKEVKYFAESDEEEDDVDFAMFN

Structure (SMILES): CC(C)(CN1CC(=O)NC(=O)C1)N1CC(=O)NC(=O)C1
- Activity [1]: inactive

Structure (SMILES): CN(CCN(C)C1CC(=O)NC1=O)C1CC(=O)NC1=O (stereo unspecified)
- Activity (HL-60 [2]): Active
- Activity (HL-60 [3]): Active

Structure (SMILES): O=C1CN(CC(O)CN2CC(=O)NC(=O)C2)CC(=O)N1
- Activity (HL-60 [2]): Active

- IC50 (HL-60 [5]): 0.015 µM
Structure (SMILES): COc1cccc2c1C(=O)c1c(O)c3c(c(O)c1C2=O)C[C@@](O)(C(C)=O)C[C@@H]3O[C@H]1C[C@H](N)[C@H](O)[C@H](C)O1 [DAUNORUBICIN]
- Activity [4]: 40%

- Activity [7]: 77%
- IC50 [8]: 40 µM
- IC50 (DNA topoisomerase 2-beta): 50 µM
- IC50 (HL-60 [5]): 18 µM
Structure (SMILES): C[C@@H](CN1CC(=O)NC(=O)C1)N1CC(=O)NC(=O)C1 [DEXRAZOXANE]
- EC50 [6]: 101 µM
